Assay outcomes: PubChem BioAssay, Johns Hopkins Ion Channel Center
An excerpt weighted towards active compounds, which were near 3.7% of everything screened.
KCNQ1 pot: human KCNQ1 channel potentiation or activation. P51787. 0.35% of 310,000 active. B-score at 10 µM. CHO-K1 KCNQ1, thallium flux FluxOR fluorescence; active compounds read high;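 active means fluorescence ratio B-score, a plate-corrected score, at least three library SD, with initial intensity B-score within 5 SD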
Target sequence (P51787 whole entry, looked up): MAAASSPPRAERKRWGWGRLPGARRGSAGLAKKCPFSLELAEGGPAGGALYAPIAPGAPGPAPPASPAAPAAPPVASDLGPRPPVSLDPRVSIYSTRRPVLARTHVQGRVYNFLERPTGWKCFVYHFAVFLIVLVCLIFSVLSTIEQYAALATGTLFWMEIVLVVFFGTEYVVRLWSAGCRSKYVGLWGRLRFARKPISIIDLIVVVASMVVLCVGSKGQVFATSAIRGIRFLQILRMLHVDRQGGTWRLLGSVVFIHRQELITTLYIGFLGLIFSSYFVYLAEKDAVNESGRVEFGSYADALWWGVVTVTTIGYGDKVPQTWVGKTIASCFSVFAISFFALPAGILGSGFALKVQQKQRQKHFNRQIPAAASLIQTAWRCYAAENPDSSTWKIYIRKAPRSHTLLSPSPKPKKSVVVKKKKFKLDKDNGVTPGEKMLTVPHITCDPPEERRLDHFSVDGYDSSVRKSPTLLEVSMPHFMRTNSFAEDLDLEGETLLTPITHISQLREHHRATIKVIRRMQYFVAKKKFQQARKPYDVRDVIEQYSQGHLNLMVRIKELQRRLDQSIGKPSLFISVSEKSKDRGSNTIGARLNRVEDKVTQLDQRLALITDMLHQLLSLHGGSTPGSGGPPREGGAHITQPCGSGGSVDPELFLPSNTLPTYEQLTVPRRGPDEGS
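Assay system: stable KCNQ1 CHO-K1 line; medium: assay buffer, equal DMSO in all wells; timing: 90 min dye loading and 20 min compound exposure, both at room temperature; technique: kinetic FluxOR thallium fluorescence, 10-s 1-Hz baseline, 110-s post-stimulus read; read-out basis: B score of baseline-normalized fluorescence ratio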
KCNQ1 block: human KCNQ1 channel inhibition; P51787; CHO-K1 KCNQ1, FluxOR thallium flux fluorescence; active compounds read high; B-score at 10 µM; 1.3% of 310,000 active; AID 2642;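 active means compounds whose thallium flux B-score, printed positive for inhibition, exceeds three library SD while starting fluorescence stays within three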;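 further: channel opened by potassium depolarization with thallium stimulus after 20 min compound exposure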
KCNK3 inh: human KCNK3 channel inhibition, primary screen; O14649; CHO-KCNK3 thallium flux, FluxOR fluorescence; active compounds read low; B-score at 10 µM; 0.84% of 340,000 active; AID 602410;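 active means B-score under library mean minus 4 SD, starting fluorescence ratio at most library mean plus 5 SD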;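 further: more negative B-score means stronger inhibition of thallium flux through KCNK3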
hERG rescue: compounds protecting human hERG from proarrhythmic drug block | 0.51% of 310,000 active | activation (rescue from dofetilide block), less the hit threshold, % at 10 µM | CHO-hERG, FluxOR thallium flux, dofetilide IC70 present | Q12809;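 active means activation above the mean of controls blocked by dofetilide plus 5 SD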;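 further: thallium influx through hERG after potassium depolarization seen as dye fluorescence rise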
Kir21 block: blocks the mouse Kir2.1 inward-rectifier potassium channel | HEK293-Kir2.1, FluxOR thallium flux fluorescence; active compounds read low | B-score at 10 µM | 0.85% of 310,000 active | AID 1672;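 active means fluorescence ratio B-score at or below minus 3 SD of library scores, with starting-brightness B-score within 2 SD, cut at about -4.2 in these data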;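 further: channel flux triggered by added potassium and thallium sulfate stimulus; B-score of peak minus minimum fluorescence over baseline after thallium stimulus; more negative B-score means stronger Kir2.1 block with less thallium influx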
KCNK9 block: blocks the human KCNK9 two-pore domain potassium channel; Q9NPC2; HEK293 KCNK9, FluxOR thallium flux fluorescence; active compounds read low; B-score at 10 µM; 1.2% of 310,000 active; AID 488922;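 active means ratio B-score over 3 SD below the library mean, with starting fluorescence within 5 SD of its mean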;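 further: negative B-score means less thallium flux so channel inhibition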
KCNQ1 block val: reconfirmed blocker of the human KCNQ1 potassium channel; shares compounds with KCNQ1 block; KCNQ1 cell line, FluxOR thallium flux fluorescence; inhibition, % at 10 µM; 93% of 1,600 active; AID 588353;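 active means primary screen active, with duplicate mean exceeding buffer control mean plus 3 SD of buffer wells, cut at about 28% in these data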;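 further: 0% = buffer control ratio and 100% = XE991 inhibitor control ratio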
CHO Tl flux: counter-screen for KCNQ1 inhibitors: effect in parental CHO cells; 21% of 1,600 active; parental CHO-K1, FluxOR thallium flux fluorescence ratio; active compounds read low; zero means no signal rise above baseline; fluorescence ratio (Tl flux) at 10 µM; AID 588366; shares compounds with KCNQ1 block;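 active means mean of duplicate thallium-flux fluorescence ratios in parental host cells more than 5 SD below the buffer control mean, cut at about 0.38 in these data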;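 further: ratio is peak minus minimum fluorescence divided by baseline fluorescence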
KCNQ1 APC inh: human KCNQ1 inhibition validated by electrophysiology; AID 624120; calls only at 10 µM; KCNQ1-CHO cells, automated patch clamp current; shares compounds with KCNQ1 block; 20% of 490 active;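 active means KCNQ1 current drop exceeding 3 SD of negative control wells, seen in both duplicate runs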;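 further: steady state current during a 2 s step from -80 to +40 mV; negative values mean current inhibition and positive values mean potentiation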
KCNQ2 inh: selectivity of KCNQ1 inhibitors: inhibition of rat KCNQ2 channel. KCNQ2 cells, FluxOR thallium flux fluorescence. 71% of 1,600 active. AID 651746. shares compounds with KCNQ1 block. inhibition, % at 10 µM;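 active means mean percent inhibition of the KCNQ2 thallium signal more than 5 SD above the buffer-only control wells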;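 further: KCNQ2 expressed in CHO cells; 0% = buffer control wells and 100% = XE-991 inhibitor control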
KCNQ1 KCNE1 spec: human KCNQ1/KCNE1 inhibition in KCNQ1 specificity screen; inhibition, % at 10 µM; shares compounds with KCNQ1 block; AID 652147; 77% of 1,600 active; KCNQ1/KCNE1 cells, FluxOR thallium flux fluorescence;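 active means mean percent inhibition of duplicate wells above the buffer-only control mean plus 3 SD of those controls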;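 further: 0% = buffer only wells and 100% = XE-991 inhibitor control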
Numbers without * were called inactive; i = inactive; . = no result shown; + = active, no number.

SMILES	KCNQ1 pot	KCNQ1 block	KCNK3 inh	hERG rescue	Kir21 block	KCNK9 block	KCNQ1 block val	CHO Tl flux	KCNQ2 inh	KCNQ1 KCNE1 spec	others
Cc1cc(C)nc(N2CCC(C(=O)N3CCN(c4cc(Cl)ccc4C)CC3)CC2)n1	i	9*	i	-14.2	1.27	i	139.5*	0.46	111.0%*	175.5%*	KCNQ1 APC inh=i
COCCNC(=O)c1csc(Nc2cccc3ccccc23)n1	i	i	i	-7.7	1.18	i	.	.	.	.
Cc1c2ccccc2cc[n+]1CCCS(=O)(=O)[O-]	i	i	i	-10.4	0.3	i	.	.	.	.
CCN(CC)CCNC(=O)c1cccc(NC(=O)C(=O)c2cc(Br)ccc2NC(C)=O)c1	i	i	i	-11.3	0.22	i	.	.	.	.
Cc1c(C(=O)NCCC2=CCCCC2)sc2ncnc(N3CCCCC3C)c12 (stereo not given)	i	8*	i	-16.8	1.64	i	163.5*	0.327*	150.3%*	+
Clc1cccc(Cl)c1/C=C/c1nc2ccccc2[nH]1	i	14*	-8.8*	-18.8	-0.48	i	121.0*	0.459	93.0%*	129.5%*
Cc1nccc(-c2cccc(NC(=O)Nc3ccc(Cl)cc3)c2)n1	i	8*	i	-9.4	0.58	i	92.5*	0.517	67.0%*	72.5%*	KCNQ1 APC inh=i
CC(=O)N1CCN(S(=O)(=O)c2cccc(C(=O)OCc3ccc(C(C)(C)C)cc3)c2)CC1	.	.	i	.	.	.	.	.	.	.
Clc1cc(Br)ccc1OCCCNCc1ccccc1	i	7*	i	-10.6	-10*	i	67.5*	0.466	90.0%*	i
Cc1csc2c(N3CCN(C(=O)Nc4ccc(Cl)c(Cl)c4)CC3)ncnc12	i	11*	i	-7.0	3.16	i	159.5*	0.36*	90.0%*	+
CCOc1ccc2[nH]c(=O)c(CN(Cc3cccs3)C(CC)c3nnnn3C(C)(C)CC)cc2c1 (stereo not given)	i	i	i	-9.7	-0.23	i	.	.	.	.
CC(=O)c1ccc(-c2nnc(CCC(=O)N(C)Cc3cccc4cnccc34)o2)s1	i	i	i	-13.7	0.38	i	.	.	.	.
O=CN1CCN(C=O)C(O)C1O (stereo not given)	.	.	i	.	.	.	.	.	.	.
Cc1ccc(S(=O)(=O)c2cc3c(=O)n4ccccc4nc3n(CCc3ccccc3)c2=N)cc1	i	6*	i	-6.3	0.51	i	100.5*	0.36*	118.0%*	140.5%*
Cc1cc(C)nc(NC(=NCCc2c[nH]c3ccccc23)NC(=O)Nc2ccc(Cl)cc2)n1	i	6*	i	-11.5	-0.14	i	47.5*	0.483	88.3%*	89.5%*
CC1(c2ccccc2)NC(=O)N(CC(=O)NCC2CCCO2)C1=O (stereo not given)	.	.	i	.	.	.	.	.	.	.
Cn1c(CCCOc2ccc(Cl)cc2Cl)nnc1SCC(=O)Nc1cccc(F)c1	i	i	i	-6.6	-0.77	i	.	.	.	.
COc1cccc(OC)c1Oc1ccc(C(F)(F)F)cn1	i	7*	i	3.5	-1.4	i	85.0*	0.437	i	82.5%*
CN(c1cccc(NC(=O)Nc2cccc(Cl)c2)c1)S(C)(=O)=O	i	16*	i	-16.6	-0.5	i	93.0*	0.466	122.7%*	82.5%*
COc1ccc(-c2csc3nc(C)nc(N4CCCCC4)c23)cc1OC	i	6*	i	-10.5	-0.02	i	54.5*	0.417	100.3%*	87.0%*
